Experimental data: ChEMBL document CHEMBL5329183, “Naphthylthiazoles: a class of broad-spectrum antifungals” (RSC Med Chem, 2023)
Values after ≈ are worked out from the molar mass of the structure shown.

Columns and labels:
Cryptococcus neoformans [1] = assay: Antifungal activity against Cryptococcus neoformans NR 41299 assessed as inhibition of fungal growth incubated for 48 hrs by broth microdilution method; format: functional
Summary of the method: (§1)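 Clinical isolate; CLSI broth microdilution over a range of concentrations (media listed: RPMI 1640, MOPS, YPD). MIC read as lowest concentration inhibiting growth by 50% after 48 h incubation at 35 °C.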

[2] = Selectivity ratio of CC50 for cytotoxicity against African green monkey Vero cells to MIC for antifungal activity against Cryptococcus neoformans NR 41298; format: toxicity, cell-based
Nakaseomyces glabratus = assay: Antifungal activity against Candida glabrata ATCC MYA2950 assessed as inhibition of fungal growth incubated for 24 hrs by broth microdilution method; format: functional
Summary of the method: (§2)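 Clinical isolate; CLSI broth microdilution over a range of concentrations (media listed: RPMI 1640, MOPS, YPD). MIC taken as lowest concentration giving 50% growth inhibition after 24 h at 35 °C.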

[3] = Selectivity ratio of CC50 for cytotoxicity against human Caco-2 cells to MIC for antifungal activity against Cryptococcus neoformans NR 48771; format: toxicity, cell-based
Cryptococcus neoformans [4] = assay: Antifungal activity against Cryptococcus neoformans NR 41298 assessed as inhibition of fungal growth incubated for 48 hrs by broth microdilution method; format: functional; summary of the method: as §1
Cryptococcus neoformans [5] = assay: Antifungal activity against Cryptococcus neoformans NR 48771 assessed as inhibition of fungal growth incubated for 48 hrs by broth microdilution method; format: functional; summary of the method: as §1
Candida albicans [6] = assay: Antifungal activity against Candida albicans ATCC 10231 assessed as inhibition of fungal growth incubated for 24 hrs by broth microdilution method; format: functional
Summary of the method: (§3)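 Broth microdilution per CLSI guidelines against clinical isolates, incubated at 35 °C for 24 h (Candida, Aspergillus) or 48 h (Cryptococcus). MIC was the lowest concentration giving 50% growth inhibition.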

[7] = Antifungal activity against Cryptococcus gattii NR 43214 assessed as inhibition of fungal growth incubated for 48 hrs by broth microdilution method; format: functional, Cryptococcus gattii VGI; summary of the method: as §3
Cryptococcus neoformans [8] = assay: Antibiofilm activity against Cryptococcus neoformans NR 41300 assessed as inhibition of biofilm formation at 0.5xMIC measured after 48 hrs by crystal violet staining based analysis; format: functional
Summary of the method: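 Overnight C. neoformans was washed twice in PBS and adjusted to 105 cells per mL in RPMI. Cells were exposed to compound at 0.5 × MIC for 48 h at 35 °C. Biofilm was rinsed, dried, stained with 0.1% crystal violet, and the dye extracted with glacial acetic acid; OD595 readout.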

Candida albicans [9] = assay: Antifungal activity against wild type Candida albicans SC5314 assessed as inhibition of fungal growth; format: functional
Clostridioides difficile = assay: Antibacterial activity against Clostridium difficile ATCC BAA1870 assessed as inhibition of bacterial growth; format: functional
Pichia kudriavzevii [10] = assay: Antifungal activity against Candida krusei ATCC 34135 assessed as inhibition of fungal growth incubated for 24 hrs by broth microdilution method; format: functional; summary of the method: as §3
[11] = Selectivity ratio of CC50 for cytotoxicity against human Caco-2 cells to MIC for antifungal activity against Cryptococcus neoformans NR 48773; format: toxicity, cell-based
Caco-2 = assay: Cytotoxicity against human Caco-2 cells assessed as inhibition of cell viability at 128 ug/ml incubated for 2 hrs by MTS assay; format: toxicity, cell-based; settings: caco-2, 2 h, dose 128 µg/ml
Summary of the method: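 Caco-2 cells were grown in DMEM with 10% FBS, 1× nonessential amino acids and penicillin–streptomycin, then treated with 32, 64 and 128 μg mL−1 for 2 h at 37 °C, 5% CO2, in triplicate. MTS was added for 3 h and OD490 read. Viability was expressed as % of DMSO control (mean ± SD).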

[12] = Selectivity ratio of CC50 for cytotoxicity against African green monkey Vero cells to MIC for antifungal activity against Cryptococcus gattii NR 43209; format: toxicity, cell-based
Staphylococcus aureus = assay: Antibacterial activity against Methicillin-resistant Staphylococcus aureus USA300 assessed as inhibition of bacterial growth; format: functional
Candida parapsilosis = assay: Antifungal activity against Candida parapsilosis CAB 502638 assessed as inhibition of fungal growth incubated for 24 hrs by broth microdilution method; format: functional; settings: Lodderomyces parapsilosis; summary of the method: as §3
Escherichia coli = assay: Antibacterial activity against Escherichia coli JW55031 harboring tolC mutant assessed as inhibition of bacterial growth; format: functional
[13] = Selectivity ratio of CC50 for cytotoxicity against African green monkey Vero cells to MIC for antifungal activity against Cryptococcus neoformans NR 48773; format: toxicity, cell-based
[14] = Selectivity ratio of CC50 for cytotoxicity against human Caco-2 cells to MIC for antifungal activity against Cryptococcus neoformans NR 41299; format: toxicity, cell-based
Pichia kudriavzevii [15] = assay: Antifungal activity against Candida krusei CAB 396420 assessed as inhibition of fungal growth incubated for 24 hrs by broth microdilution method; format: functional; summary of the method: as §3
[16] = Selectivity ratio of CC50 for cytotoxicity against human Caco-2 cells to MIC for antifungal activity against Cryptococcus gattii NR 43210; format: toxicity, cell-based
[Candida] auris = Antifungal activity against Candida auris 383 assessed as inhibition of fungal growth incubated for 24 hrs by broth microdilution method; format: functional; settings: Candidozyma auris; summary of the method: as §2
[17] = Selectivity ratio of CC50 for cytotoxicity against human Caco-2 cells to MIC for antifungal activity against Cryptococcus neoformans NR 41298; format: toxicity, cell-based
[18] = Selectivity ratio of CC50 for cytotoxicity against human Caco-2 cells to MIC for antifungal activity against Cryptococcus gattii NR 43216; format: toxicity, cell-based
Candida albicans [19] = assay: Antifungal activity against Candida albicans NR 29448 assessed as inhibition of fungal growth incubated for 24 hrs by broth microdilution method; format: functional; summary of the method: as §2
Cryptococcus neoformans [20] = assay: Antifungal activity against Cryptococcus neoformans NR 48770 assessed as inhibition of fungal growth incubated for 48 hrs by broth microdilution method; format: functional; summary of the method: as §1
[21] = Selectivity ratio of CC50 for cytotoxicity against African green monkey Vero cells to MIC for antifungal activity against Cryptococcus gattii NR 43210; format: toxicity, cell-based
Cryptococcus neoformans [22] = assay: Antifungal activity against Cryptococcus neoformans NR 48773 assessed as inhibition of fungal growth incubated for 48 hrs by broth microdilution method; format: functional; summary of the method: as §1
[23] = Plasma concentration in Sprague-Dawley rat at 25 mg/kg, po administered as single dose and measured within few minutes by LC/MS/MS analysis; format: ADME, organism-based; settings: in vivo
Summary of the method: (§4)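 Male naïve Sprague–Dawley rats (n=3) received a single 25 mg kg−1 oral gavage dose in 5% ethanol/45% PEG 400/50% water. EDTA-K2 blood was sampled over 24 h post-dose. Plasma levels were measured by LC/MS/MS after acetonitrile protein precipitation, and parameters came from two-compartment analysis.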

[24] = AUC in Sprague-Dawley rat at 25 mg/kg, po administered as single dose by LC/MS/MS analysis; format: ADME, organism-based; parameters: dose 25 mg/kg, route po; settings: in vivo; summary of the method: as §4
[25] = Volume of distribution in Sprague-Dawley rat at 25 mg/kg, po administered as single dose by LC/MS/MS analysis; format: ADME, organism-based; settings: in vivo
Summary of the method: (§5)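 Male naïve Sprague–Dawley rats (n = 3) received a single 25 mg kg−1 dose by oral gavage in 5% ethanol/45% PEG 400/50% water. EDTA-K2 blood was sampled over 24 h. Plasma levels were measured by LC/MS/MS after acetonitrile protein precipitation, and parameters came from two-compartment analysis.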

[26] = Clearance in Sprague-Dawley rat at 25 mg/kg, po administered as single dose by LC/MS/MS analysis; format: ADME, organism-based; settings: in vivo; summary of the method: as §4
[27] = Tmax in Sprague-Dawley rat at 25 mg/kg, po administered as single dose by LC/MS/MS analysis; format: ADME, organism-based; settings: in vivo; summary of the method: as §5

SMILES	MIC (Cryptococcus neoformans [1]) [µg/mL]	selectivity ratio [2]	MIC (Nakaseomyces glabratus) [µg/mL]	selectivity ratio [3]	MIC (Cryptococcus neoformans [4]) [µg/mL]	MIC (Cryptococcus neoformans [5]) [µg/mL]	MIC (Candida albicans [6]) [µg/mL]	MIC [7] [µg/mL]	growth inhibition (GI) (Cryptococcus neoformans [8]) [%]	MIC (Candida albicans [9]) [µg/mL]	MIC (Clostridioides difficile) [µg/mL]	MIC (Pichia kudriavzevii [10]) [µg/mL]	selectivity ratio [11]	Activity (Caco-2)	selectivity ratio [12]	MIC (Staphylococcus aureus) [µg/mL]	MIC (Candida parapsilosis) [µg/mL]	MIC (Escherichia coli) [µg/mL]	selectivity ratio [13]	selectivity ratio [14]	further results
Cc1nc(-c2ccc3ccccc3c2)sc1-c1nnc(N[C@@H]2CCCC[C@@H]2N)o1 (relative stereo)	2 (≈ 4.93 µM)	64	0.5 (≈ 1.23 µM)	64	1 (≈ 2.47 µM)	2 (≈ 4.93 µM)	4 (≈ 9.86 µM)	2 (≈ 4.93 µM)	~53	1 (≈ 2.47 µM)	64 (≈ 158 µM)	1 (≈ 2.47 µM)	64	Non-Toxic	64	> 64	1 (≈ 2.47 µM)	> 64	64	64	MIC (Pichia kudriavzevii [15]): 1 µg/mL (≈ 2.47 µM); selectivity ratio [16]: 64; MIC ([Candida] auris): 1 µg/mL (≈ 2.47 µM); selectivity ratio [17]: 64; selectivity ratio [18]: 64; MIC (Candida albicans [19]): 4 µg/mL (≈ 9.86 µM); MIC (Cryptococcus neoformans [20]): 1 µg/mL (≈ 2.47 µM); selectivity ratio [21]: 64; MIC (Cryptococcus neoformans [22]): 2 µg/mL (≈ 4.93 µM)
Cc1nc(-c2ccc3ccccc3c2)sc1-c1nnc(N[C@@H]2CCCC[C@H]2N)o1 (relative stereo)	1 (≈ 2.47 µM)	64	1 (≈ 2.47 µM)	64	1 (≈ 2.47 µM)	1 (≈ 2.47 µM)	4 (≈ 9.86 µM)	1 (≈ 2.47 µM)	~56	1 (≈ 2.47 µM)	32 (≈ 78.9 µM)	1 (≈ 2.47 µM)	64	Non-Toxic	64	64 (≈ 158 µM)	1 (≈ 2.47 µM)	> 64	64	64	Cp [23]: 1000 ng/mL; AUC [24]: 79200 ng·h/mL; Vd [25]: 1.64 L; MIC (Pichia kudriavzevii [15]): 1 µg/mL (≈ 2.47 µM); selectivity ratio [16]: 64; MIC ([Candida] auris): 1 µg/mL (≈ 2.47 µM); selectivity ratio [17]: 64; selectivity ratio [18]: 64; MIC (Candida albicans [19]): 4 µg/mL (≈ 9.86 µM); MIC (Cryptococcus neoformans [20]): 1 µg/mL (≈ 2.47 µM); selectivity ratio [21]: 64; CL/F [26]: 5.33 mL/min; MIC (Cryptococcus neoformans [22]): 2 µg/mL (≈ 4.93 µM); Tmax [27]: 3 h
